The values that follow come from PubChem BioAssay AID871 (The Scripps Research Institute Molecular Screening Center, 2007).

In all, about 190,000 compounds went through this assay and about 1,800 (0.95%) were called active.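 The calls were made as follows: active = activation above the screen-wide mean of compound activation plus 3 SD (cut at about 130% in these data); inactive = the rest.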 For the sample, actives were picked, then their nearest neighbours and some compounds at random.

The experiment in a line: IL-6 driven STAT3 reporter potentiators, primary screen, U3A cells, luciferase, luminescence, MLSCN library (AID 871).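 Also: 0% = background luminescence of wells with medium and substrate only.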 The note with it: IL-6 STAT3-luciferase reporter, at 5.6 µM, stronger effect = higher value, 100% = signal with IL-6 EC80 alone. The gist of the method:
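Detection: reporter luminescence signal / Assay system: STAT1-lacking human U3A cells, STAT3 luciferase reporter / Incubation: compound pre-incubation 1 h before IL-6, then 6 h stimulation at 37 °C / Control set: IL-6-only high control / Read-out: % activation relative to IL-6 control / Probe or stimulus: Interleukin-6, 33 ng/mL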
Take `COC(=O)c1[nH]c2ccccc2c1NS(=O)(=O)c1ccc(OC)cc1OC`: the activation (% of control) was 149% (active).
Consider `CN1C(=O)/C(=C\c2cc(Br)cs2)c2ccccc21`, for which the activation (% of control) is 178% (active).
As to `COc1ccc2nc(/N=C(\N)NC(=O)Nc3ccccc3)nc(C)c2c1`, the activation (% of control) is 100% (inactive).
Turning to `C/C(=N\NC(=O)CCn1nc(C)cc1C)C(C)(C)C`, the activation (% of control) is 95.6% (inactive).
With `Cc1cccc(/C=N/NC(=O)CNc2cccc3ccccc23)n1`, the activation (% of control) is 114% (inactive).
For the compound `Cc1nc2ccccc2cc1O`, the activation (% of control) is 163% (active).
For `Cc1ccc(/C=N/NC(=O)COc2ccccc2-c2ccccc2)cc1`, the activation (% of control) is 148% (active).
For `Cc1c(-c2ccccc2)n[nH]c1C(=O)N=Nc1c(O)[nH]c2ccccc12`, the activation (% of control) is 84.5% (inactive).
With `Cc1scc(C(=O)NNC(=S)NCC(C)C)c1C`, the activation (% of control) is 97.6% (inactive).
Next, `COc1ccc(C2C(C(C)=O)=C(O)C(=O)N2c2nccs2)cc1` (stereo not drawn): 134% (active).
For the compound `Cc1ccc(C(=O)N2CCCC(c3ccccc3)=N2)cc1`, the activation (% of control) is 92.1% (inactive).
Next, `COc1cccc2sc(Nc3nc(C)c(C(C)=O)s3)nc12`: 108% (inactive).
Turning to `Cn1c(=O)c2cc(S(=O)(=O)NCCC(=O)Nc3ccc(F)cc3F)ccc2n(C)c1=O`, the activation (% of control) was 109% (inactive).
Consider `CC(C)OCCCNc1ncnc2c1[nH]c1ccc(F)cc12`, for which the activation (% of control) is 36.3% (inactive).
In the case of `Fc1cc(F)c2nc(Nc3nc4c(F)cccc4s3)sc2c1`, the activation (% of control) is 129% (inactive).
As for `O=C(O/N=C(/c1ccccc1)c1ccncc1)c1ccccc1[N+](=O)[O-]`, the activation (% of control) is 113% (inactive).
Consider `Cc1cc(OC(=O)c2ccccc2)c([N+](=O)[O-])c(=O)[nH]1`, for which the activation (% of control) was 106% (inactive).
As for `O=C(NCC1CCN(Cc2ccccc2Cl)CC1)Nc1cccc(Cl)c1`, the activation (% of control) is 102% (inactive).
Consider `CCCC(=O)N1CCc2[nH]c3ccccc3c2C1`, for which the activation (% of control) is 99.4% (inactive).
Next, `COc1ccc2c(c1)CCc1cn3ncc(C#N)c3nc1-2`: 100% (inactive); `NS(=O)(=O)c1ccc(NC(=O)COC(=O)CCc2c[nH]c3ccccc23)cc1`: 108% (inactive).
For `CCOC(=O)CNC(=O)/C=C/c1c(Cl)cccc1Cl`, the activation (% of control) was 86.6% (inactive).
For `O=C(Nc1nnc(SCc2ccccc2Cl)s1)c1cccc([N+](=O)[O-])c1`, the activation (% of control) was 109% (inactive).
Turning to `CCOc1ccc2c(=O)c(-c3ccc4c(c3)OCCCO4)c(C)oc2c1`, the activation (% of control) was 98.4% (inactive).
Consider `CC(=O)C1=C(C)NC2=C(C(=O)CC(C)(C)C2)C1C` (stereo not drawn), for which the activation (% of control) was 97% (inactive).
In the case of `Cc1cccc(NC(=S)Nc2ccc(Cl)c(Cl)c2)c1`, the activation (% of control) was 92.4% (inactive).
As to `O=C(C1=C(O)C(=O)N(c2ncccn2)C1c1cccs1)c1ccco1` (stereo not drawn), the activation (% of control) is 134% (active).
On to `Cc1ccc(-c2cc(C(=O)N3CCc4ccccc4C3)no2)cc1`, for which the activation (% of control) was 98.3% (inactive).
On to `N#Cc1c(C(F)(F)F)cc(-c2ccccc2)nc1SCC(=O)N1CCOCC1`, for which the activation (% of control) was 107% (inactive).
As for `O=C(CN1CCc2ccccc21)NC(c1ccccc1)c1ccccc1`, the activation (% of control) was 103% (inactive).
Turning to `COc1ccc(CC(=O)Nc2ccccc2NC(=O)c2ccco2)cc1OC`, the activation (% of control) was 100% (inactive).
As for `O=C(CNS(=O)(=O)c1ccccc1)NCC(=O)OCc1ccccc1F`, the activation (% of control) is 108% (inactive).
As to `COc1ccc(NC(=O)CC2C(=O)OCC3CCCCN32)cc1Cl` (stereo not drawn), the activation (% of control) is 102% (inactive).
For `C=CCCC(=O)Nc1nc(C)c(-c2csc(Nc3ccc(Cl)cc3)n2)s1`, the activation (% of control) was 159% (active).
On to `Oc1cccc2ccc(/C=C/c3ccc(Br)s3)nc12`, for which the activation (% of control) is 146% (active).
`CCOc1ccc(NC(=S)N2CCC(N(C)CC3CCCO3)CC2)cc1` (stereo not drawn): the activation (% of control) is 102% (inactive).
The figure for `COc1ccccc1-c1nnc(SCC(=O)Nc2ccccc2)o1` is 91.3% (inactive); for `c1ccc(-c2cn3c(n2)CCc2ccc4cccnc4c2-3)cc1` it is 157% (active).
As to `Cc1nn(Cc2ccc(Cl)c(Cl)c2)c(C)c1NC(=O)c1cc(C2CC2)on1`, the activation (% of control) was 92.8% (inactive).
Consider `Cc1ccc(C2C(C#N)C(C#N)N3CCCN23)cc1` (stereo not drawn), for which the activation (% of control) is 141% (active).
Turning to `O=C(NCC1CCCCC1)c1cc(S(=O)(=O)N2CCCCC2)ccc1N1CCOCC1`, the activation (% of control) is 104% (inactive).
On to `Cc1ccc(C(=O)N/C(=C\c2ccco2)C(=O)N2CCSCC2)cc1C`, for which the activation (% of control) was 109% (inactive).
Turning to `CCC(C(=O)Nc1ccc2c(c1)OCCO2)c1ccccc1` (stereo not drawn), the activation (% of control) was 93.2% (inactive).
For `O=C(CSc1nc2ccccc2[nH]1)N/N=C/C=C\c1ccccc1[N+](=O)[O-]`, the activation (% of control) was 96.6% (inactive).
Regarding `COc1cc(NS(=O)(=O)c2ccc(N=Cc3c(C)[nH]n(-c4ccccc4)c3=O)cc2)nc(OC)n1`, the activation (% of control) was 111% (inactive).
For `COCC(=O)N=Nc1c(O)[nH]c2ccccc12`, the activation (% of control) was 92.2% (inactive).
On to `Cc1cc(O)c(NC(=O)c2ccc(C)c([N+](=O)[O-])c2)cc1C`, for which the activation (% of control) was 134% (active).
On to `Cc1cc(C)cc(OCC(=O)NCc2cc(C)nc3ccccc23)c1`, for which the activation (% of control) was 92.5% (inactive).
The figure for `COc1cc(NS(=O)(=O)c2ccc(N/C=C(\C=O)c3nc4cc(Cl)ccc4o3)cc2)nc(OC)n1` is 159% (active); for `Cc1ccc(NC(=O)c2cc(-c3ccc(C)o3)nc3ccccc23)nc1` it is 104% (inactive).
The figure for `N#Cc1ccc(C(=O)Nc2cccc3cccnc23)c(F)c1` is 87.4% (inactive); for `Cc1nn(CC2CC2)c(=O)n1N(C)c1ncc(C(F)(F)F)cc1Cl` it is 99.4% (inactive); for `Cc1ccc(-n2cnc3ncnc(-c4ccccc4)c32)cc1` it is 94.7% (inactive).
Consider `COc1cccc(NC(=O)C(C)Oc2ccccc2)c1` (stereo not drawn), for which the activation (% of control) is 97.5% (inactive).
The figure for `CC(C)COP(=O)(c1ccc(N(C)C)cc1)C(Nc1ccccc1)c1cccnc1` (stereo not drawn) is 106% (inactive); for `CC(=O)Nc1ccc(Nc2nc3c(S(=O)(=O)c4ccc(C)c(C)c4)nnn3c3ccccc23)cc1` it is 95.2% (inactive); for `CCN(CC)CCn1c(/N=C/c2cc(Br)ccc2O)nc2ccccc21` it is 133% (active).
Take `CN1C(=O)/C(=N/OC(=O)c2ccccc2Br)c2ccccc21`: the activation (% of control) was 100% (inactive).
As to `CCOC(=O)N1CCN(Cc2nc3ccc([N+](=O)[O-])cc3c(=O)n2-c2cccc(OC)c2)CC1`, the activation (% of control) is 83.3% (inactive).
The figure for `Cc1ccc(S(=O)(=O)Nc2nc3ccccc3nc2N2CCc3ccccc3C2)cc1` is 147% (active); for `CCOC(=O)c1[nH]c2ccc(OC)cc2c1NC(=O)CCN1CCN(Cc2ccccc2)CC1` it is 104% (inactive).
The figure for `C=Cn1c(C(=O)O)ccc1-c1ccc(OC)cc1` is 103% (inactive); for `COc1cc2c(cc1/C=C1/NC(=O)N(c3ccccc3)C1=O)OCO2` it is 88.5% (inactive); for `CC(C)CNC(=O)/C=C/C(=O)O` it is 103% (inactive).
Regarding `CC(=O)c1c(C)[nH]c(C(=O)Nc2cc(S(=O)(=O)N(C)C)ccc2C)c1C`, the activation (% of control) is 90.9% (inactive).
Next, `O=Cc1ccc(OCc2cn3ccccc3n2)cc1`: 101% (inactive).
Turning to `CCOC(=O)C1(Cc2cccc(OC)c2)CCN(C(C)COC)CC1` (stereo not drawn), the activation (% of control) is 108% (inactive).
With `Cn1cccc1C(=O)Nc1nccs1`, the activation (% of control) was 140% (active).
On to `O=C(/C=C/c1ccc(F)cc1)NCCNC(=O)/C=C/c1ccc(F)cc1`, for which the activation (% of control) was 95% (inactive).
Next, `O=C(CSc1nn(-c2ccc(F)cc2)c(=S)s1)NC1CCS(=O)(=O)C1` (stereo not drawn): 98.1% (inactive).
`Cc1c(CCO)c(=O)[nH]n1C(=O)c1c(F)cccc1F`: the activation (% of control) was 134% (active).
In the case of `O=C(CC1NCCc2ccccc21)Nc1cccc(Cl)c1` (stereo not drawn), the activation (% of control) is 100% (inactive).
Consider `CCOC(=O)N1CCN(CCC(=O)Nc2cc(OC)ccc2OC)CC1`, for which the activation (% of control) was 111% (inactive).
Regarding `CC1(C)CC(=O)CC2(C1)NCC(c1ccccc1Cl)c1c2[nH]c2ccccc12` (stereo not drawn), the activation (% of control) is 105% (inactive).
On to `O=C(C1CCN(C2CCN(Cc3cccc4c3OCO4)CC2)CC1)N1CCOCC1`, for which the activation (% of control) is 108% (inactive).
Next, `O=C(O)c1ccc(/C=N/NC(=S)NCc2ccccc2)cc1`: 96.6% (inactive).
With `CCCC(=O)N=c1sc2cccc(F)c2n1C`, the activation (% of control) was 113% (inactive).
As to `Cc1cccc(Nc2nc3c(S(=O)(=O)c4ccccc4)nnn3c3ccccc23)c1C`, the activation (% of control) was 105% (inactive).
Consider `CCC(C)NC(=O)CN(C1CCCCC1)S(C)(=O)=O` (stereo not drawn), for which the activation (% of control) is 105% (inactive).
Turning to `Cc1ccc(NC(=O)c2sc3nc(N)c(C#N)cc3c2N)cc1`, the activation (% of control) is 100% (inactive).
Regarding `O=C(NCC1CCCO1)/C(=C/c1ccc(Cl)cc1)NC(=O)c1ccccc1` (stereo not drawn), the activation (% of control) was 88.2% (inactive).
Next, `S=c1[nH]nc(-c2cccs2)n1/N=C/c1cccs1`: 109% (inactive); `COc1cccc(NC(=O)c2ccc3c(SCC(=O)O)c4c(nc3c2)CCCC4)c1`: 106% (inactive).
For the compound `CC(C)CNC(=O)COC(=O)/C=C/c1ccco1`, the activation (% of control) was 105% (inactive).
On to `O=C(CCc1nnc(CCCCc2ccccc2)o1)NC(c1cccnc1)C(F)(F)F` (stereo not drawn), for which the activation (% of control) was 104% (inactive).
In the case of `CCNC(=O)COC(=O)CCNC(=O)c1cccc(C)c1`, the activation (% of control) is 102% (inactive).
Next, `OC(COc1cccc(OCC(O)CN2CCCC2)c1)CN1CCCC1` (stereo not drawn): 101% (inactive).
For `COc1ccc(N2C(=O)CC(Nc3ccc(F)cc3)C2=O)c([N+](=O)[O-])c1` (stereo not drawn), the activation (% of control) was 92.9% (inactive).
Consider `CN(NC(=O)c1ccccc1)c1nc2ccccc2nc1C(F)(F)F`, for which the activation (% of control) was 96% (inactive).
Consider `COc1cc(/C=C/C(=O)OCC(=O)NC(=O)NCc2ccccc2)ccc1OCC#N`, for which the activation (% of control) is 95.5% (inactive).
For the compound `CCSc1nnc(-c2cc3c(s2)-c2ccccc2CC3)o1`, the activation (% of control) is 173% (active).
In the case of `Cc1ccc(-c2cc(C(=O)Nc3nn[nH]n3)c3ccccc3n2)c(C)c1`, the activation (% of control) is 140% (active).
`O=C(COc1ccccc1)Nc1ccc(N2CCN(C(=O)c3cccs3)CC2)cc1`: the activation (% of control) is 93.1% (inactive).
Take `COc1ccc(C=Nc2cccc3ncccc23)cc1`: the activation (% of control) was 109% (inactive).
Consider `O=[N+]([O-])c1ccc(N2CCN(S(=O)(=O)c3ccc4ccccc4c3)CC2)cc1NCc1ccco1`, for which the activation (% of control) is 154% (active).
`O=C(Nc1ccccc1)Nc1nc2ccccc2s1`: the activation (% of control) is 100% (inactive).
Take `CNc1nc(Nc2ccc(C)c(Cl)c2)nc(N)c1[N+](=O)[O-]`: the activation (% of control) is 132% (inactive).
The figure for `CC1=NNC(=O)C1CCC(=O)N/N=C\c1ccc(Cl)c(Cl)c1` (stereo not drawn) is 108% (inactive).
